In paper PMC8561282 (Haematologica, 2021):
“Also recorded” adds a separate entry of the source.

Columns and labels:
[1] = system: RBC from WT, HuB3, HA Del and BS KO mice; assay: Glutathione oxidation; format: cell-based, mouse
[2] = system: pentose phosphate pathway; assay: 1,2,3-13C3-glucose tracing; format: cell-based, mouse
Summary of the method: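 Red cells from wild-type, humanized band 3, HA Del (lacking residues 1-11) and BS KO (lacking residues 12-23) mice were stimulated with methylene blue and incubated with 1,2,3-13C3-glucose at 37 °C for 1 h. In rescue arms, cells were preincubated with recombinant band 3 N-terminal peptide (residues 1-56). The read-out was the ratio of lactate isotopologues +3 (glycolysis) and +2 (pentose phosphate pathway), measured by UHPLC-MS.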

[3] = system: pentose phosphate pathway; format: cell-based, human; details: RBC lysates, 1,2,3-13C3-glucose 5 mM, 37 °C, 1 h, methylene blue; recombinant peptide
Summary of the method: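 Red cell lysates came from the band 3 Neapolis subject (AE1 residues 1-11 absent) and from healthy donors (n=3). Lysates were incubated with 1,2,3-13C3-glucose at 37 °C for 1 h under methylene blue stimulation, with or without recombinant N-terminal band 3 peptide (residues 1-56). Isotopologues were measured by UHPLC-MS to assess pentose phosphate pathway activation.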

[4] = system: GAPDH; assay: 15N-HSQC NMR of band 3 peptide 1-56 upon titration of GAPDH; format: binding; details: 25 °C, 100 or 200 GAPDH (mM in text, μM in legend)
Summary of the method: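 15N-HSQC spectra of 15N-labelled recombinant band 3 peptide 1-56 were recorded at 25 °C on a 900 instrument using a standard sequence. Recombinant GAPDH (tetramer) was titrated at 0, 100 and 200 (units as printed are unreliable). Individual residue amide signals were followed across the titration.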

[5] = system: RBC cytosol and membrane proteins; format: binding, human; details: part of macromolecular complexes with direct interactors
[6] = recombinant peptide, 1,2,3-13C3-glucose, methylene blue

Row | Molecule | Glutathione oxidation with MB [1] | Activation of the PPP, methylene blue stimulation, HA Del ([2]; 37 °C, 1 h, HA Del mouse RBC) | Rescue of the deficit in PPP activation, band 3 Neapolis [3] | Y8 amide signal upon GAPDH titration [4] | Y46 amide signal upon GAPDH titration [4] | Candidate indirect interactors by pull-down followed by crosslinking [5] | PPP activation and glycolysis with peptide, all mouse strains ([2]; legend of Figure 1I, recombinant peptide, methylene blue) | PPP activation with peptide, BS KO mouse RBC [2, 6] | PPP activation with peptide, HA Del mouse RBC [2, 6]
1 | CN(C)c1ccc2nc3ccc(=[N+](C)C)cc-3sc2c1 [MB, methylene blue, reference compound] | increased glutathione oxidation (GSSG/GSH ratios) | ablated in HA Del mice |  |  |  |  |  |  | 
2 | AE11-56: recombinantly expressed peptide coding for amino acids 1-56 of the N-terminus of band 3 (AE1) (MEELQDDYEDMMEENLEQEEYEDPDIPESQMEEPAAHDTEATATDYHTTSHPGTHK; UniProt P02730 1-56, looked up, fragment) |  |  | a defect that was corrected by rescue; also recorded: partially rescued in vitro | near complete disappearance of the central Y8 amide | no chemical shift perturbations | peroxiredoxin 2,[51] peroxiredoxin 6, catalase, phosphofructokinase isoforms,[12] proteins 4.1 and 4.2, glucose phosphate isomerase, stomatin, adducin b, carbonic anhydrase 1, and 1-phosphatidylinositol 4,5-bisphosphate phosphodiesterase η-2 | increased PPP activation and decreased glycolysis in HA Del mice and further exacerbated responses in all the other strains | higher basal levels and further increases in PPP activation by MB | the defect in PPP activation of HA Del mice was rescued
